Converted amounts (≈) assume the structure as drawn. The source made the active and inactive calls. The rule behind the calls is not given here.
Assays:
[1] = tested on: Acinetobacter baumannii; test: Antibacterial activity against Acinetobacter baumannii PFGE type A isolate by microdilution method; type: functional
Method in brief: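 MIC by broth microdilution following CLSI M7-A6; susceptibility interpreted with CLSI breakpoints.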

[2] = tested on: Acinetobacter baumannii; test: Antibacterial activity against Acinetobacter baumannii PFGE type A isolate assessed as reduction of MIC by microdilution method in presence of 200 mM NaCl; type: functional
Method in brief: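 Broth microdilution MIC per CLSI M7-A6 with CLSI breakpoints. Carbapenem MICs compared with and without 200 mM NaCl to gauge the oxacillinase contribution. blaOXA-58-carrying PFGE type 1 isolates served as CHDL-positive reference and a blaOXA-58-negative PFGE type 2 isolate as CHDL-negative reference.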

[3] = tested on: Acinetobacter baumannii; test: Antibacterial activity against Acinetobacter baumannii PFGE type A isolate by Etest MBL strip method; type: functional
Method in brief: (§1)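 Imipenem MIC and MBL activity were read with Etest MBL strips on all PFGE type A isolates. A. baumannii AC-54/97, an IMP-2 MBL producer, was the MBL-positive reference strain.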

[4] = tested on: Acinetobacter baumannii; test: Ratio of MIC for imipenem-susceptible Acinetobacter baumannii Ab F PFGE type B transconjugant to MIC for imipenem-susceptible Acinetobacter baumannii Ab F PFGE type B transconjugant in presence of 200 nM NaCl; type: functional; settings: in the assay text read “200 mM NaCl” for “200 nM NaCl”
Method in brief: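 Carbapenem MICs measured by liquid microdilution with and without 200 mM NaCl, to gauge the oxacillinase contribution. Controls were blaOXA-58-carrying PFGE type 1 isolates (CHDL-positive) and a blaOXA-58-negative PFGE type 2 isolate (CHDL-negative). Transconjugants came from filter mating into recipient Ab F and were selected on brain heart infusion agar with imipenem 16 mg/liter plus trimethoprim-sulfamethoxazole 250 mg/liter.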

[5] = tested on: Acinetobacter baumannii; test: Antibacterial activity against Acinetobacter baumannii PFGE type A isolate by Etest MBL strip method in presence of EDTA; type: functional; method in brief: as §1
[6] = tested on: Acinetobacter baumannii; test: Antibacterial activity against imipenem-susceptible Acinetobacter baumannii Ab F PFGE type B transconjugant by microdilution method; type: functional
Method in brief: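 Transconjugants came from filter mating of imipenem-resistant donors Ab 1 or Ab 8 (PFGE type A) with recipient Ab F (PFGE type B). They were selected on brain heart infusion agar with imipenem 16 mg/liter plus trimethoprim-sulfamethoxazole 250 mg/liter. MICs were then read by microdilution per CLSI M7-A6.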

[7] = tested on: Acinetobacter baumannii; test: Antibacterial activity against Acinetobacter baumannii PFGE type A isolate assessed as reduction of MIC by microdilution method in presence of 200 mg/liter cloxacillin; type: functional, organism-based
Method in brief: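 AmpC contribution was probed by liquid microdilution per CLSI M7-A6. Carbapenem MICs were read with and without 200 mg/liter cloxacillin.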

[8] = tested on: Acinetobacter baumannii; test: Antibacterial activity against Acinetobacter baumannii PFGE type A isolate by microdilution method in presence of Tazobactam; type: functional
[9] = tested on: Acinetobacter baumannii; test: Antibacterial activity against Acinetobacter baumannii PFGE type A isolate by microdilution method in presence of Sulbactam; type: functional

Compound	MIC50 [1]	MIC90 [1]	also measured
CO/N=C(\C(=O)N[C@@H]1C(=O)N2C(C(=O)[O-])=C(C[N+]3(C)CCCC3)CS[C@H]12)c1csc(N)n1 [CEFEPIME]	16 µg/mL (≈ 33.3 µM)	32 µg/mL (≈ 66.6 µM)	MIC [1]: 16 µg/mL (≈ 33.3 µM)
C[C@@H](O)[C@H]1C(=O)N2C(C(=O)O)=C(SCCNC=N)C[C@H]12 [IMIPENEM ANHYDROUS]	16 µg/mL (≈ 53.4 µM)	16 µg/mL (≈ 53.4 µM)	MIC [2]: 2 µg/mL; MIC [3]: 8 µg/mL (≈ 26.7 µM); Ratio [4]: 8; MIC [5]: 4 µg/mL; MIC [6]: 16 µg/mL (≈ 53.4 µM); Activity [7]: inactive
CC(C)(O/N=C(\C(=O)N[C@@H]1C(=O)N2C(C(=O)[O-])=C(C[n+]3ccccc3)CS[C@H]12)c1csc(N)n1)C(=O)O [CEFTAZIDIME]	250 µg/mL (≈ 457 µM)	250 µg/mL (≈ 457 µM)	Activity [2]: inactive; Activity [7]: inactive
GENTAMICIN	125 µg/mL	250 µg/mL	
COLISTIN	2 µg/mL	4 µg/mL	
O=C(O)c1cn(C2CC2)c2cc(N3CCNCC3)c(F)cc2c1=O [CIPROFLOXACIN]	64 µg/mL (≈ 193 µM)	250 µg/mL (≈ 754 µM)	
CCN1CCN(C(=O)N[C@@H](C(=O)N[C@@H]2C(=O)N3[C@@H]2SC(C)(C)[C@@H]3C(=O)O)c2ccccc2)C(=O)C1=O [PIPERACILLIN]			MIC [8]: 125 µg/mL; MIC50 [8]: 125 µg/mL; MIC90 [8]: 250 µg/mL
C[C@@H](O)[C@H]1C(=O)N2C(C(=O)O)=C(S[C@@H]3CN[C@H](C(=O)N(C)C)C3)[C@H](C)[C@H]12 [MEROPENEM]	8 µg/mL (≈ 20.9 µM)	8 µg/mL (≈ 20.9 µM)	
CC1(C)S[C@@H]2[C@H](NC(=O)[C@H](N)c3ccccc3)C(=O)N2[C@H]1C(=O)O [AMPICILLIN]			MIC [9]: 8 µg/mL; MIC50 [9]: 8 µg/mL; MIC90 [9]: 16 µg/mL
NCC[C@H](O)C(=O)N[C@@H]1C[C@H](N)[C@@H](O[C@H]2O[C@H](CN)[C@@H](O)[C@H](O)[C@H]2O)[C@H](O)[C@H]1O[C@H]1O[C@H](CO)[C@@H](O)[C@H](N)[C@H]1O [AMIKACIN]	64 µg/mL (≈ 109 µM)	125 µg/mL (≈ 213 µM)	MIC [1]: 64 µg/mL (≈ 109 µM)

— ChEMBL document CHEMBL1275541, “A plasmid-borne blaOXA-58 gene confers imipenem resistance to Acinetobacter baumannii isolates from a Lebanese hospital” (2008)
